Measured values: ChEMBL document CHEMBL1671683, “Activity of linezolid in an in vitro pharmacokinetic-pharmacodynamic model using different dosages and Staphylococcus aureus and Enterococcus faecalis strains with and without a hypermutator phenotype” (Antimicrob Agents Chemother, 2010)

What was measured:
[1] = Tmax in two-compartment pharmacokinetic/pharmacodynamic model at 200 mg, bid administered as 0.5 hrs infusion; type: ADME, organism-based; conditions: iv
In short: (§1)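 Two-compartment in vitro hollow-fibre model in cation-adjusted, protein-free Mueller-Hinton broth at 37°C. Human total-plasma linezolid profile simulated as 0.5-h infusion every 12 h for 48 h, computer-controlled syringe pump into central compartment. […] Peripheral samples assayed by validated HPLC-UV (quantification limit 0.39 μg/ml). Tmax read directly from concentration-time profiles. Run in duplicate.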

[2] = Cmax in two-compartment pharmacokinetic/pharmacodynamic model at 200 mg, bid administered as 0.5 hrs infusion; type: ADME, organism-based; design: dose 200 mg; conditions: iv
[3] = system: Enterococcus faecalis; test: Bactericidal activity against 2 hrs peripheral compartment culture samples of Enterococcus faecalis Ef1497 in two-compartment pharmacokinetic/pharmacodynamic model assessed as effect on bacterial count at 800 mg, bid administered as 0.5 hr infusion; type: functional
In short: (§2)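 An 18-h culture concentrated 50-fold was injected into the peripheral compartment 3 h pre-sampling (~10^8 CFU/ml E. faecalis, 10^9 S. aureus). Counts came from dilution plating (detection limit 2–3 log10 CFU/ml), expressed as Δlog CFU/ml from treatment start. Run in duplicate.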

[4] = AUC in two-compartment pharmacokinetic/pharmacodynamic model at 800 mg, bid administered as 0.5 hrs infusion; type: ADME; conditions: iv
[5] = system: Staphylococcus aureus; test: Bactericidal activity against 24 hrs peripheral compartment culture samples of Staphylococcus aureus RN4220 in two-compartment pharmacokinetic/pharmacodynamic model assessed as effect on bacterial count at 600 mg, bid administered as 0.5 hr infusion; type: functional; in short: as §2
[6] = AUC in two-compartment pharmacokinetic/pharmacodynamic model at 200 mg, bid administered as 0.5 hr infusion over 24 hrs; type: ADME; design: dose 200 mg, time < 24 hr; conditions: in vivo, iv
[7] = system: Staphylococcus aureus; test: Bactericidal activity against 1 hr peripheral compartment culture samples of Staphylococcus aureus RN4220 in two-compartment pharmacokinetic/pharmacodynamic model assessed as effect on bacterial count at 600 mg, bid administered as 0.5 hr infusion; type: functional
In short: (§3)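 Two-compartment hollow-fibre model in cation-adjusted, protein-free MH broth, 37°C. Linezolid given as simulated 0.5-h infusion twice daily. Inoculum grown 18 h, concentrated 50-fold and placed in the peripheral compartment 3 h before t0. Peripheral samples at set times counted by dilution plating. First 10-fold dilution not plated, limiting detection to 2–3 log10 CFU/ml. Δlog CFU/ml taken from t0 count. Duplicates.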

[8] = Mean residence time in two-compartment pharmacokinetic/pharmacodynamic model at 800 mg, bid administered as 0.5 hr infusion over 24 hrs; type: ADME, organism-based; conditions: in vivo, iv
[9] = system: Enterococcus faecalis; test: Bactericidal activity against 0.5 hrs peripheral compartment culture samples of Enterococcus faecalis ATCC 29212 in two-compartment pharmacokinetic/pharmacodynamic model assessed as effect on bacterial count at 600 mg, bid administered as 0.5 hr infusion; type: functional; in short: as §3
[10] = system: Staphylococcus aureus subsp. aureus RN4220; test: ABBC (0 to 24 hrs) in Staphylococcus aureus RN4220 MutS2 in two-compartment pharmacokinetic/pharmacodynamic model at 600 mg, bid administered as 0.5 hr infusion for 2 days
In short: (§4)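 Hollow-fibre two-compartment model in cation-adjusted, protein-free MH broth at 37°C. Human total-plasma linezolid profile simulated as 0.5-h infusion every 12 h for 48 h. Concentrated 18-h culture injected into the peripheral compartment 3 h before first sample, giving about 10^8 (E. faecalis) or 10^9 (S. aureus) CFU/ml. Viable counts by dilution plating over 0–24 h. Area indices calculated versus growth control curve. Duplicate runs.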

[11] = system: Enterococcus faecalis; test: T>MIC in Enterococcus faecalis ATCC 29212 in two-compartment pharmacokinetic/pharmacodynamic model at 200 mg, bid administered as 0.5 hr infusion for 2 days; type: functional
[12] = system: Enterococcus faecalis; test: Bactericidal activity against 0.5 hrs peripheral compartment culture samples of Enterococcus faecalis Ef1497 in two-compartment pharmacokinetic/pharmacodynamic model assessed as effect on bacterial count at 600 mg, bid administered as 0.5 hr infusion; type: functional; in short: as §3
[13] = system: Enterococcus faecalis; test: AUBC (0 to 24 hrs) in Enterococcus faecalis Ef1497 in two-compartment pharmacokinetic/pharmacodynamic model at 600 mg, bid administered as 0.5 hr infusion for 2 days; type: functional; in short: as §4
[14] = system: Enterococcus faecalis; test: ABBC (0 to 24 hrs) in Enterococcus faecalis Ef1497 in two-compartment pharmacokinetic/pharmacodynamic model at 600 mg, bid administered as 0.5 hr infusion for 2 days; type: functional; in short: as §4
[15] = Mean residence time in two-compartment pharmacokinetic/pharmacodynamic model at 800 mg, bid administered as 0.5 hrs infusion; type: ADME, organism-based; conditions: iv
[16] = in vivo; conditions: iv, 800 mg
[17] = Residual concentration at the end of the administration interval in two-compartment pharmacokinetic/pharmacodynamic model at 600 mg, bid administered as 0.5 hr infusion over 24 hrs; type: ADME; conditions: in vivo, iv
[18] = Cmax in two-compartment pharmacokinetic/pharmacodynamic model at 600 mg, bid administered as 0.5 hrs infusion; type: ADME, organism-based; design: dose 600 mg; conditions: iv
[19] = system: Enterococcus faecalis; test: Bactericidal activity against 48 hrs peripheral compartment culture samples of Enterococcus faecalis Ef1497 MutM3 in two-compartment pharmacokinetic/pharmacodynamic model assessed as effect on bacterial count at 200 mg, bid administered as 0.5 hr infusion; type: functional; in short: as §2
[20] = Apparent volume of distribution in two-compartment pharmacokinetic/pharmacodynamic model at 400 mg, bid administered as 0.5 hrs infusion; type: ADME, organism-based; conditions: iv
[21] = system: Staphylococcus aureus; test: Bactericidal activity against 14 hrs peripheral compartment culture samples of Staphylococcus aureus RN4220 in two-compartment pharmacokinetic/pharmacodynamic model assessed as effect on bacterial count at 600 mg, bid administered as 0.5 hr infusion; type: functional; in short: as §2
[22] = Tmax in two-compartment pharmacokinetic/pharmacodynamic model at 800 mg, bid administered as 0.5 hrs infusion; type: ADME, organism-based; conditions: iv; in short: as §1
[23] = Volume of distribution at steady state in two-compartment pharmacokinetic/pharmacodynamic model at 400 mg, bid administered as 0.5 hrs infusion; type: ADME, organism-based; conditions: iv, read-out: Vdss
[24] = Tmax in two-compartment pharmacokinetic/pharmacodynamic model at 600 mg, bid administered as 0.5 hr infusion over 24 hrs; type: ADME, organism-based; conditions: iv
[25] = system: Enterococcus faecalis; test: Bactericidal activity against 12.5 hrs peripheral compartment culture samples of Enterococcus faecalis Ef1497 MutM3 in two-compartment pharmacokinetic/pharmacodynamic model assessed as effect on bacterial count at 600 mg, bid administered as 0.5 hr infusion; type: functional; in short: as §2
[26] = Volume of distribution at steady state in two-compartment pharmacokinetic/pharmacodynamic model at 800 mg, bid administered as 0.5 hrs infusion; type: ADME, organism-based; conditions: iv, read-out: Vdss
[27] = Tmax in two-compartment pharmacokinetic/pharmacodynamic model at 200 mg, bid administered as 0.5 hr infusion over 24 hrs; type: ADME, organism-based; conditions: iv; in short: as §1
[28] = system: Enterococcus faecalis; test: AUBC (0 to 24 hrs) in Enterococcus faecalis ATCC 29212 in two-compartment pharmacokinetic/pharmacodynamic model at 600 mg, bid administered as 0.5 hr infusion for 2 days; type: functional; in short: as §4
[29] = system: Enterococcus faecalis; test: Bactericidal activity against 48 hrs peripheral compartment culture samples of Enterococcus faecalis ATCC 29212 in two-compartment pharmacokinetic/pharmacodynamic model assessed as effect on bacterial count at 200 mg, bid administered as 0.5 hr infusion; type: functional; in short: as §2
[30] = Volume of distribution at steady state in two-compartment pharmacokinetic/pharmacodynamic model at 800 mg, bid administered as 0.5 hr infusion over 24 hrs; type: ADME, organism-based; conditions: iv, read-out: Vdss

**Q.** For CC(=O)NC[C@H]1CN(c2ccc(N3CCOCC3)c(F)c2)C(=O)O1 [LINEZOLID], which Tmax [1] is on record?
**A.** 30 min

**Q.** What about the Cmax [2] of the same compound?
**A.** 4380 ng/mL

**Q.** What about the log10CFU/ml [3] of the same compound?
**A.** -0.13

**Q.** What about the AUC at 0.5 h [4] of the same compound?
**A.** 38200 ng·h/mL

**Q.** And the log10CFU/ml [5]?
**A.** -0.17

**Q.** And the AUC at 24 h [6]?
**A.** 10100 ng·h/mL

**Q.** And the log10CFU/ml [7]?
**A.** -0.07

**Q.** And the MRT [8]?
**A.** 409 min

**Q.** What about the log10CFU/ml [9] of the same compound?
**A.** 0.04

**Q.** What about the ABBC [10] of the same compound?
**A.** -2.27 log10CFU/ml.hr

**Q.** What about the “fT>MIC” value [11] of the same compound?
**A.** 8.08%

**Q.** What about the log10CFU/ml [12] of the same compound?
**A.** -0.01

**Q.** What about the AUBC [13] of the same compound?
**A.** 215.6 log10CFU/ml.hr

**Q.** And the ABBC [14]?
**A.** -1.49 log10CFU/ml.hr

**Q.** What about the MRT [15] of the same compound?
**A.** 393 min

**Q.** What about the half-life [16] of the same compound?
**A.** 312 min

**Q.** What about the Drug uptake [17] of the same compound?
**A.** 1.26 µg/mL

**Q.** What about the Cmax [18] of the same compound?
**A.** 13400 ng/mL

**Q.** And the log10CFU/ml [19]?
**A.** 0.79

**Q.** What about the Vd [20] of the same compound?
**A.** 130 L

**Q.** What about the log10CFU/ml [21] of the same compound?
**A.** -0.24

**Q.** And the Tmax [22]?
**A.** 30 min

**Q.** What about the Vd [23] of the same compound?
**A.** 112 L

**Q.** What about the Tmax [24] of the same compound?
**A.** 30 min

**Q.** What about the log10CFU/ml [25] of the same compound?
**A.** 0.22

**Q.** And the Vd [26]?
**A.** 104 L

**Q.** And the Tmax [27]?
**A.** 30 min

**Q.** And the AUBC [28]?
**A.** 217.8 log10CFU/ml.hr

**Q.** What about the log10CFU/ml [29] of the same compound?
**A.** 1.23

**Q.** And the Vd [30]?
**A.** 89.3 L
